Measured values from different studies.
Each line is one published result; the experiments were not run side by side.
Target: Dual specificity tyrosine-phosphorylation-regulated kinase 2 (DYRK2, Homo sapiens, UniProt Q92630)
Technique: competition with immobilised ligand
Residues used in one study (Q92630 1-601): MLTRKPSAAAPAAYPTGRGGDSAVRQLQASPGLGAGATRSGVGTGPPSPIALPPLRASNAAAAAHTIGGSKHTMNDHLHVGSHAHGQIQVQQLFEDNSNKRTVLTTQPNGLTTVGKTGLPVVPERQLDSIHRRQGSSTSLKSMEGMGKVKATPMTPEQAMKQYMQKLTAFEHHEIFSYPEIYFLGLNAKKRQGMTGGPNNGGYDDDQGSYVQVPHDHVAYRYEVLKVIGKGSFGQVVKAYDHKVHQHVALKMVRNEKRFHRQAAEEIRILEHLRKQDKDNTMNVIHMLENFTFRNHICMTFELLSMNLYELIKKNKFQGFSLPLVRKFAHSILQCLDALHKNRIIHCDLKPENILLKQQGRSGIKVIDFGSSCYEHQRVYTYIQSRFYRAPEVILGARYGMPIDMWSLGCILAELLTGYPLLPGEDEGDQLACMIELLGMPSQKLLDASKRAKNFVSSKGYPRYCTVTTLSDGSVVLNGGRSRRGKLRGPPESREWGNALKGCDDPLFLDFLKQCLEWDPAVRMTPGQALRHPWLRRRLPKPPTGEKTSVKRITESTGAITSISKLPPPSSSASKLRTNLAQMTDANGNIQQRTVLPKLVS

SMILES | observed | tested at | remaining binding [%]
c1cncc(-c2cccc(Nc3nccc(NC4CCCCC4)n3)c2)c1 | binding | 10 µM | 78
O=C(NCCCN1CCOCC1)c1ccc(Nc2ncc(Cl)c(-c3ccc(Cl)s3)n2)cc1 | binding | 1 µM | 2.9
CCN1CCN(Cc2ccc(C(=O)Nc3ccc(C)c(Oc4ccc5c(c4)CC(=O)N5)c3)cc2C(F)(F)F)CC1 | binding | 1 µM | 95
COc1cnc(Nc2cccc(S(N)(=O)=O)c2)nc1N1CCN(c2ccccc2)CC1 | binding | 1 µM | 70
C[C@H](c1ccc(F)cc1)N(Cc1cccc(C(=O)O)c1)C(=O)c1cnc2ccccc2c1 | cell-free assay | 1 µM | 85
O=C(Nc1c[nH]nc1C(=O)NC1CCNCC1)c1cc(F)cc(F)c1 | binding | 1 µM | 4.8
CO[C@@H](C)c1c(Nc2ccc([C@H](N(C)C(=O)C3CCS(=O)(=O)CC3)C(F)(F)F)cc2)cnc2cc(Cl)nn12 | cell-free assay | 1 µM | 89
O=C(NCCCN1CCOCC1)c1ccc(Nc2nccc(-c3cc4ccccc4s3)n2)cc1 | binding | 1 µM | 16
CN(C(=O)c1ccccc1)c1cc(N(C)c2ccc3c(c2)CCc2ccc(C(=O)NCCN4CCOCC4)cc2C3=O)ccc1F | cell-free assay | 1 µM | 82
Cc1cnc(Nc2ccc(C(=O)N3CCC(N4CCCC4)CC3)cc2)nc1-c1cc2ccccc2s1 | binding | 1 µM | 1.3
CS(=O)(=O)N1CCCC(NC(=O)[C@H](CCC2CCCCC2)NC(=O)c2ccc(CNc3ncnc4c3nnn4-c3ccccc3)cc2)C1 (stereo partly shown) | cell-free assay | 0.1 µM | 100
COc1cnc(Nc2cccc(S(N)(=O)=O)c2)nc1N1CCN(c2ccccc2)C(=O)C1 | binding | 1 µM | 56
C=CC(=O)N1CCC(C(=O)NCC(=O)N2CCN(c3nc(-c4cnc(N)nc4C(F)F)nc(N4CCOCC4)n3)CC2)CC1 | binding | 1 µM | 80
